Test system: MS2 coat protein
Assay: apparent Kd, MS2 coat protein; higher = weaker binding; RNA-MaP array; FMN 200 µM where present
Summary of the method: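 Designs were transcribed by stalled E. coli RNA polymerase on Illumina sequencing-chip clusters. They were titrated with SNAP-549-labelled MS2 coat protein from 0.7 or 1.5 nM, doubling to 3 µM, in 100 mM Tris-HCl pH 7.5, 80 mM KCl, 4 mM MgCl2, BSA, DTT, yeast tRNA and Tween-20, without and then with constant ligand. The apparent Kd is the median of filtered per-cluster fits after normalisation of green signal to red-channel RNA signal and control-cluster median Fmax.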

[1] = designed as: OFF switch for flavin mononucleotide, no ligand
[2] = ligand present: flavin mononucleotide, designed as: OFF switch for flavin mononucleotide
[3] = designed as: ON switch for flavin mononucleotide, no ligand
[4] = ligand present: flavin mononucleotide, designed as: ON switch for flavin mononucleotide

Row | Sequence | apparent Kd [1] [µM] | apparent Kd [2] [µM] | apparent Kd [3] [µM] | apparent Kd [4] [µM]
1 | UGCAUGCUAGGAUAUACGAAACAUUAGGGUUCUUUGUAUGAACAUGAGGAUCACCCAUGUAGAAGGAGCGUGCU | 0.117 | 0.296 | – | –
2 | CGGCCAUAUCGAGGAUAUAAGUCUAGGACAUGAGGAUCACCCAUGUAUGUCUUAGAAGGCGAUAUGGCCAGCCUGUUACAGGCA | – | – | 0.0289 | 0.00583
3 | AGACUGCGUAGAAUUAGCAGCUGACAGGAUAUGACAUGAGGAUCACCCAUGUGAACUACAAAGGAUCAGAAGGGUCACGACACA | 0.0186 | 0.0303 | – | –
4 | UAUGUGAGAGGAUAUACUGAACCCAACCUAGAUUCUCACGAACAUGAGGAUCACCCAUGUAGAAGGCUCCGUGU | 0.124 | 0.394 | – | –
5 | ACGGCAAUCGAAGGAUAUGGUUACAUGAGGAUCACCCAUGUCUAGGGUCUAAUUAGGUAUAAUUACCAGAAGGUCGAAGGCCUA | 0.0937 | 0.122 | – | –
6 | AUUAAGCAGCAGGAUAUAAGUAUCUAAAGGUGGUUAGAAGGGCUGACAUGAGGAUCACCCAUGUGCUCUUCGUG | 0.0157 | 0.0211 | – | –
7 | UGAGCGACCACAGGAUAUACUUGAGAAGACCGAGUAGAAGGGUGGAAGAGCAUGCAGUGACAUGAGGAUCACCCAUGUGGUUGG | – | – | 0.097 | 0.0658
8 | AAAACGUCAGGAUAUACAGAAGAGAUCACAAAAAAAAAAAAACAUGAGGAUCACCCAUGUAGAAGGGACAAAAA | 0.138 | 0.188 | – | –
9 | CUUUCGUGAGGAUAUCAGUAGUAAUAAUAUAAAAUUACUACUGAGAAGGCACAUGAGGAUCACCCAUGUUCCUC | 0.0245 | 0.114 | – | –
10 | UUUACAUGAGGAUCACCCAUGUCUGUCACCCAUGUGUGCAAUCAGGAUAUGAUAUCAAUAAUAAAUUAGAAGGGAUAACAUGAG | – | – | 0.0735 | 0.1
11 | UCCUCGUAGUAGAAGGGCGGCCGAAAUCUGCACGCAGGAUAUACAUGAGGAUCACCCAUGUACUGAGCUGAAGAGCACUUGGAA | 0.0115 | 0.0295 | – | –
12 | UUAUAUAGAGUGAGGAUAUGCUGGUCCUUGGAUCAGCAGAAGGCACAUGAGGAUCACCCAUGUAAAAUAAUAUU | 0.0242 | 0.0411 | – | –
13 | GACAUCGCAGGAUAUUAUUGUUUGUACAUGAGGAUCACCCAUGUUAAUUGGGUUAAUGUUUAAGAAGGGCGGUGUC | 0.642 | 0.557 | – | –
14 | GAGUCUCUAUUAGAACCGAUACGAACAUGAGGAUCACCCAUGUAGGAUAUGCUAAAAGUUGUGUUGCAGAAGGACAUUUAUCGC | 0.0111 | 0.0109 | – | –
15 | AGGGUGGGCUCAGGAUAUCAGGAAGGGAUGUGGACAUGAGGAUCACCCAUGUACCAGUGUUGUUAUGAGAAGGGAGAUAUUGUA | – | – | 0.0167 | 0.0135
16 | AAAAAGACAGGAUAUACAUGAAAAAAAAAAAAAAAAAAAAAACAUGAGGAUCACCCAUGUAGAAGGGUCAAAAA | 0.111 | 0.106 | – | –
17 | AUCUAGUCAGGAUAUCGUACAAUAUGGAAAACAUAGAGGUACGAGAAGGGACAUGAGGAUCACCCAUGUAAAAC | 0.0362 | 0.0381 | – | –
18 | UAUGUAUCCUCGGGAUCCACAUGAGGAUCACCCAUGUAGACUCAGGAUAUCCAAUGCGUUGACAGGGAGAAGGGAGUUCGCAUG | 0.0442 | 0.0362 | – | –
19 | AUUUGACACGUAGGAUAUCGCUCUAAUUUAACACGAGAAGGACGUACAUGAGGAUCACCCAUGUUAAAUGGUGUAGUUUAUUUG | 0.0821 | 0.164 | – | –

Row | Sequence | apparent Kd [1] [µM] | apparent Kd [2] [µM] | apparent Kd [3] [µM] | apparent Kd [4] [µM]
20 | UUCUUGUGAGGAUAUCAGUAGUAAAUAAAUAAAAUUACUACUGAGAAGGCACAUGAGGAUCACCCAUGUUCCUU | 0.0146 | 0.0329 | – | –
21 | GGAUAGGACAGAGGAUAUACGUGCUAGAGAUACAAGCAAAAUUUCCUCACAUGAGGAUCACCCAUGUAGAAGGCUGUCCUAUCG | 0.0437 | 0.432 | – | –
22 | UUAGAUAGGUCAGGAUAUCGAUUAUUGUAUAGUAUGAUUUACAUGAGGAUCACCCAUGUUAAAUACGAGAAGGGACGUUAGAUU | 0.0265 | 0.019 | – | –
23 | GAGUGACAUGAGGAUCACCCAUGUAAGGAUAUACGGUUGGUAGAGAGAGGGCUAAAGGGUAGAAGGUACGAAGG | 0.0767 | 0.0487 | – | –
24 | GGGUGGGUACAGAAGGGAGUGAUGGGUUUUUGGUUUGACAUGAGGAUCACCCAUGUUUAUCUGGUUCAGGAUAUGUAGUGGUGG | – | – | 0.149 | 0.0973
25 | UUGGACGUCGUAGGUUAUGUAGGAUAUUCCUACAUGAGGAUCACCCAUGUUGACAUGGAAGAAGGACAGAAGGACGAUGUCCAU | – | – | 0.205 | 0.00392
26 | UGCGUGGUCACAGGAUAUGCAAGAUAAACUUUAGCAGAAGGGUGAUCAAUCAGCUCAAUACCACAUGAGGAUCACCCAUGUCUA | – | – | 0.0534 | 0.258
27 | AAGGACAGAGGAUAUACAUAGAUACAGAUUCAUGUAGAACUACAUGAGGAUCACCCAUGUAGAAGGCUGUCCUA | 0.0307 | 0.285 | – | –
28 | GGGCCCGGUGUGAGGAUAUGCCCGGGUAAAUUUGGGCAGAAGGCACAUGAGGAUCACCCAUGUAAGCCGGGCCC | 0.0139 | 0.0138 | – | –
29 | UCUACAUAAAUUCAUCAAUACAGAAAGGAUAUGAAAUACAUGAGGAUCACCCAUGUUCAUGGGAAUUAGAAGGUUCAAUUAGCU | 0.22 | 0.137 | – | –
30 | AAUUAGUGAGGAUAUUUUAACAGUGGCAGUAGCCAGUGCAUGAAGAAGGCACAUGAGGAUCACCCAUGUUAUAA | 0.101 | 0.0915 | – | –
31 | ACUACGUUAGCGAUAUGAUCGAGAGAUCAUGUCGCUAUAUUUAGAAGGACAUGAGGAUCACCCAUGUAGGAUAUGGGUCGUGGA | – | – | 0.158 | 0.0357
32 | CCAGGCUGUGUGAGGAUAUGCUGGUCCUUGGAUCAGCAGAAGGCACAUGAGGAUCACCCAUGUGAAGAGCUUGG | 0.0164 | 0.065 | – | –
33 | CGCAAGUAUACAUGAGGAUCACCCAUGUCAGAAAGGGUAAUCAGAAGGUACUAUUAGAGAUAGAGUAAGGAUAUGAAAUUUGCG | – | – | 0.718 | 0.138
34 | CAUUAAUUCAUUAUAGUUAUUAUACAGGAUAUGUUACAUGAGGAUCACCCAUGUUUUCAUGGUAAACAGAAGGGUAUAUCAAGU | 0.124 | 0.232 | – | –
35 | UUUAUGUAAGGAUAUGCGGGCGGGCGUGUUUAUGUUUGUUUGUAGAAGGUACAUGAGGAUCACCCAUGUAGUGG | 0.0901 | 0.172 | – | –
36 | CAAACGUGAGGAUAUACAUGAGGAUCACCCAUGUGUUCCUCUAAACUGAAGAAGUAAUGUAGAAGGCACGUUUG | 0.0431 | 0.0194 | – | –
37 | UUGUUAAGAGGAUAUACAUGAGGAUCACCCAUGUGAGAAGUCCAGGGCGUAUUUUCUUGUAGAAGGUUUAGCCC | 0.0251 | 0.0158 | – | –
38 | GUAGUGUGAGGAUAUGAUUAAUAGACGGGAUUGCGACUGCAUCAGAAGGCACAUGAGGAUCACCCAUGUAUGAA | 0.0188 | 0.0519 | – | –

Row | Sequence | apparent Kd [1] [µM] | apparent Kd [2] [µM] | apparent Kd [3] [µM] | apparent Kd [4] [µM]
39 | AAUUAGGUCACAGGAUAUACAUCAUCCAUAGAUGUAGAAGGGUGUCAAAGUAAUAUCUGACAUGAGGAUCACCCAUGUUUCCAC | – | – | 0.0233 | 0.00928
40 | GGGCUGUCAGGAUAUCUCGGGCUCGGGUAAACUCGGGCUCGGGAGAAGGGACAUGAGGAUCACCCAUGUGGCUC | 0.0421 | 0.0515 | – | –
41 | AAGUCAGCAGGAUAUGCGAUGUUGGGCUAGAUAGCGUGACCACAUGAGGAUCACCCAUGUAGAAGGGCUGGCUA | 0.0374 | 0.0437 | – | –
42 | AUGGUUGUCGUAGGAUAUGUAGGAUAUUCCUACAUGAGGAUCACCCAUGUUCGCAUGGAAGAAGGACAGAAGGACGAUGACCAC | – | – | 1.48 | 0.0094
43 | AACGCGGAAAUCGCAAUACAUGAGGAUCACCCAUGUAGAUCGCAGGAUAUGGUCUAGUCAGUGGUCCAGAAGGGUGAUCAGAAC | – | – | 0.125 | 0.0745
44 | CAGAUUUGCUAGAAGGGUGACAUGAGGAUCACCCAUGUGCGGGCAGACCUAUCUUCAUGCCCGCCACAGGAUAUAGCAAUUUGC | – | – | 0.0366 | 0.0179
45 | UGAACUUCAGAGAAGGUCGGAUGGCAACGGUCCGAAGGAUAUCUGGAAACAUGAGGAUCACCCAUGUAACCGGGUGGAUGUCCU | 0.035 | 0.113 | – | –
46 | GCCUUAUUGGUCAGGAUAUACAUUUGUUACUCUUUGUAGAAGGGACAUGAGGAUCACCCAUGUACAUUACAUUC | 0.0208 | 0.0335 | – | –
47 | CGCAAGUCAGGAUAUUCGACUGGUCCAUCUGUGGAUCAGUAGGAGAAGGGACAUGAGGAUCACCCAUGUUUGUU | 0.0307 | 0.0469 | – | –
48 | GAACGUAAAGAGAAGGGCUACUGGUUGAAACCUGCGGCCUCUGGAACAUGAGGAUCACCCAUGUAGCAGGAUAUCUUUGCAUUA | 0.146 | 0.0189 | – | –
49 | AAGAGUAGAGGAUAUACGAAAAAAGAGUCGAAAGACUCGGGACAUGAGGAUCACCCAUGUAGAAGGCUACUCAA | 0.0254 | 0.12 | – | –
50 | CUUGUGUUAGGAUAUGCGCCCUGCAAAAGCAGAGCCAGAGAGCAGAAGGAACAUGAGGAUCACCCAUGUGUGAC | 0.0675 | 0.0613 | – | –
51 | UGUAAGAUGCAGAAGGUGUUAGCUAGAGCUACGACAUGAGGAUCACCCAUGUACUAGAAACAGUACAAGGAUAUGCAUCUUACG | – | – | 0.0175 | 0.00657
52 | UGUUAGUAGACAGGAUAUUGAAUGUUAAGUAUUAACAUGAGGAUCACCCAUGUAUUUGAUUGGUACAAGAAGGGUCAUGUUUGU | – | – | 0.265 | 0.606
53 | GGGCCGCUACGCCGGCUCCACGCACAGGAUAUGCAGUUACAUGAGGAUCACCCAUGUGGCCAUGUGCAGAAGGGUGGUUCGCGA | – | – | 0.0853 | 0.0286
54 | UUAGGCUGAAGAUCAAUUAAUUAACAUGAGGAUCACCCAUGUAAGGAUAUCAGCUCGAUUAGAGCUGAGAAGGUACAUGCAGCC | 0.11 | 0.565 | – | –
55 | UUAAUUAUGUAAGGAUAUACAUGAGGAUUUCUCGUAGAAGGUACAUUACAUGAGGAUCACCCAUGUGGGUGUCCGUAGACGCCA | – | – | 0.632 | 0.614
56 | AAGAAACAUGAGGAUCACCCAUGUGUAAAUAUGGGAGGAUAUACAAGGACGUAAGUCAAGGUAGAAGGCCUAAGAA | – | – | 0.172 | 0.0327

Source: the EternaBench riboswitch data
